Drawing on ChEMBL document CHEMBL1141063, “Ligands with dual vitamin D3-agonistic and androgen-antagonistic activities” (Bioorg Med Chem Lett, 2005), this text covers ED50, Ratio and Ki for ten molecules.

Experiment [1] concerns the target T1, Vitamin D3 receptor (Homo sapiens) (UniProt P11473).
T1 sequence (whole entry): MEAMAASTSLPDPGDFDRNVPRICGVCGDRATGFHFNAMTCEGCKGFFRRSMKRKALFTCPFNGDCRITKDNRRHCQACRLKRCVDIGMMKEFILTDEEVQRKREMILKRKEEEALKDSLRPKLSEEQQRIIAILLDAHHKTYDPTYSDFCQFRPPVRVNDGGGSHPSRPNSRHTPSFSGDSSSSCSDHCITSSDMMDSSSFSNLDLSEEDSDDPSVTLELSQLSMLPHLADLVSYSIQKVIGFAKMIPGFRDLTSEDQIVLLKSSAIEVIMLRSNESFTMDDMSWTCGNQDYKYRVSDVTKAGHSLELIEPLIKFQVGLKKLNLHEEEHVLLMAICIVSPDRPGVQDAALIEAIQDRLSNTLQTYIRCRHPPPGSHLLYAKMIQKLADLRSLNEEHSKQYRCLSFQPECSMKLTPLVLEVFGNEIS
Briefly: Vitamin D3 agonistic activity as effective dose for HL-60 monocytic cell differentiation. Format: functional, cell-based. Put shortly:
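HL-60 cells held in RPMI 1640 with or without test compound for three days. Cells were then mixed 1:1 (v/v) with PBS containing 0.2% NBT and 20 nM TPA and kept 20 min at 37 °C. NBT-positive cells were counted among 200–300 cells to give the ED50. Differentiation was also checked by Wright–Giemsa morphology.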

The nature of experiment [2]: Activity ratio of effective dose against vitamin D3 and inhibitory activity against androgen antagonistic activity. Format: functional. Put shortly: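 Ratio of ED50 for HL-60 differentiation to IC50 for SC-3 growth inhibition. HL-60: cells in RPMI 1640 with or without compound for three days, then NBT 0.2% plus TPA 20 nM in PBS (1:1) for 20 min at 37 °C; NBT-positive cells counted among 200–300. SC-3: cells in MEM, 10% FBS, 10 nM testosterone with or without compound, three days, 37 °C, 5% CO2.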

A further experiment addresses T2, Androgen receptor (Homo sapiens, UniProt P10275).
T2 sequence (P10275 whole entry): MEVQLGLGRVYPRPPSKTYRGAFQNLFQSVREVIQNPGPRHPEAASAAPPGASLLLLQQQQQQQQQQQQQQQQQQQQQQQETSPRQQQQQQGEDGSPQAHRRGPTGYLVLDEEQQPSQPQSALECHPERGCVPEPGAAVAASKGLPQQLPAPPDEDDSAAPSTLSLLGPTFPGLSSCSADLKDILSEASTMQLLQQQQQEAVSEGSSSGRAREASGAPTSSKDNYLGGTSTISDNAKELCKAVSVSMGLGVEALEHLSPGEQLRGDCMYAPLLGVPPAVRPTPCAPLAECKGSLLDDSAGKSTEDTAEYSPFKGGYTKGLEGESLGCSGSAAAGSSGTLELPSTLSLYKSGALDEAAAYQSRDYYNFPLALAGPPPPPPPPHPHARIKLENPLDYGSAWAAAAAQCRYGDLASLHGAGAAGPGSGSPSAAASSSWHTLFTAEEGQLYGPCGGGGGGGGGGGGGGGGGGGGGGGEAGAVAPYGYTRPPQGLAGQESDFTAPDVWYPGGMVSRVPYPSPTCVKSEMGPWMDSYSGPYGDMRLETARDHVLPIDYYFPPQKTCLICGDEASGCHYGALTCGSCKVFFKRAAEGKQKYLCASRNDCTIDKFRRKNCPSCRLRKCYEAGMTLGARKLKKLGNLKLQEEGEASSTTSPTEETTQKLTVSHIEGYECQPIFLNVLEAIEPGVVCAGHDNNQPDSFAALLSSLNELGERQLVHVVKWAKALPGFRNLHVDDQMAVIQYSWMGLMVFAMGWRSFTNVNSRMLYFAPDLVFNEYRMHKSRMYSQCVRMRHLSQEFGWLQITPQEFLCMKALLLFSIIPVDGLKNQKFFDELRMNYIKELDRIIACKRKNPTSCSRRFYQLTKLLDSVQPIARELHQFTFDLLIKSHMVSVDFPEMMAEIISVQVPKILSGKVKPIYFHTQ
Briefly: Binding affinity to androgen receptor by incubation with GST-hARLBD and [3H]testosterone.

`CCC(CC)(c1ccc(O)c(C)c1)c1ccc(NCC(=O)C(C)(C)C)c(C)c1`: the ED50 in experiment [1] came to 1500 nM. Moreover, the Ratio in experiment [2] amounted to 0.43.

`CCC(CC)(c1ccc(OCC(O)CO)c(C)c1)c1ccc(OCC(O)C(C)(C)C)c(C)c1` (centres undefined) registered an ED50 in experiment [1] of 44 nM. Further, the Ratio in experiment [2] came to 2.31.

In experiment [1], `CCC(CC)(c1ccc(OCC(=O)C(C)(C)C)c(C)c1)c1ccc(OCC(=O)C(C)(C)C)c(C)c1` gave an ED50 of 410 nM. For the same molecule, the Ratio in experiment [2] was found to be 0.22.

As usually defined, the Ki is the dissociation constant of the complex between target and ligand, obtained from inhibition or displacement. In experiment [1], `CCC(CC)(c1ccc(NCCC(C)(C)O)c(C)c1)c1ccc(OCC(=O)C(C)(C)C)c(C)c1` yielded an ED50 of 370 nM. At Androgen receptor, this molecule returned a Ki of 2900 nM. In addition, in experiment [2], the Ratio stood at 0.45.

Turning to `CCC(CC)(c1ccc(NCC(=O)C(C)(C)C)c(C)c1)c1ccc(NCC(=O)C(C)(C)C)c(C)c1`, in experiment [1], the ED50 was 450 nM. In addition, the Ratio in experiment [2] is 0.45.

The molecule `CCC(CC)(c1ccc(NCC(=O)C(C)(C)C)c(C)c1)c1ccc(OCC(=O)C(C)(C)C)c(C)c1` had an ED50 in experiment [1] of 450 nM. Further, the Ratio in experiment [2] amounted to 0.38.

`CCC(CC)(c1ccc(NCC(O)C(C)(C)C)c(C)c1)c1ccc(NCC(O)C(C)(C)C)c(C)c1` (centres undefined) gave an ED50 in experiment [1] of 1200 nM. Besides, the Ratio in experiment [2] was 1.2.

Consider `CCC(CC)(c1ccc(NCC(O)CO)c(C)c1)c1ccc(OCC(O)C(C)(C)C)c(C)c1` (centres undefined), for which the ED50 in experiment [1] is 52 nM. Moreover, the Ki on Androgen receptor was found to be 1510 nM. In addition, the Ratio in experiment [2] was 5.78.

In experiment [1], `CCC(CC)(c1ccc(NCC(O)CO)c(C)c1)c1ccc(OCC(=O)C(C)(C)C)c(C)c1` (centres undefined) had an ED50 of 110 nM. At Androgen receptor, this molecule gave a Ki of 1170 nM. Besides, the Ratio in experiment [2] is 14.5.

On to `CCC(CC)(c1ccc(NCCC(C)(C)O)c(C)c1)c1ccc(NCCC(C)(C)O)c(C)c1`, for which the ED50 in experiment [1] stood at 900 nM. For the same molecule, the Ki on Androgen receptor was found to be 3380 nM. For the same molecule, the Ratio in experiment [2] is 0.13.
